For four molecules, Activity and IC50 results are on record in ChEMBL document CHEMBL1155278, “3,4-Diaryl-isoxazoles and -imidazoles as potent dual inhibitors of p38alpha mitogen activated protein kinase and casein kinase 1delta” (J Med Chem, 2009).

Each structure is given as a SMILES string.

Test [1] addresses RAC-alpha serine/threonine-protein kinase (Homo sapiens) (UniProt P31749). The experiment in a line: Inhibition of PKBalpha assessed as residual activity at 10 uM by Cherenkov counting relative to control in presence of 5 uM ATP. An outline of the steps: (§1)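 Single-concentration profiling at 10 μM in a 78-kinase panel. Kinase activity is expressed as a percentage of control assays run without compound.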

Test [2] addresses Serine/threonine-protein kinase PLK1 (Homo sapiens) (UniProt P53350). Put plainly: Inhibition of okadaic acid-induced PLK1 assessed as residual activity at 10 uM by Cherenkov counting relative to control in presence of 5 uM ATP. The gist of the method:
as §1

Test [3] has the same target. Put plainly: Inhibition of PLK1 assessed as residual activity at 10 uM by Cherenkov counting relative to control in presence of 5 uM ATP. An outline of the steps: as §1
Test [4] addresses T1, Dual specificity tyrosine-phosphorylation-regulated kinase 3 (Homo sapiens) (UniProt O43781).
T1 sequence (whole entry): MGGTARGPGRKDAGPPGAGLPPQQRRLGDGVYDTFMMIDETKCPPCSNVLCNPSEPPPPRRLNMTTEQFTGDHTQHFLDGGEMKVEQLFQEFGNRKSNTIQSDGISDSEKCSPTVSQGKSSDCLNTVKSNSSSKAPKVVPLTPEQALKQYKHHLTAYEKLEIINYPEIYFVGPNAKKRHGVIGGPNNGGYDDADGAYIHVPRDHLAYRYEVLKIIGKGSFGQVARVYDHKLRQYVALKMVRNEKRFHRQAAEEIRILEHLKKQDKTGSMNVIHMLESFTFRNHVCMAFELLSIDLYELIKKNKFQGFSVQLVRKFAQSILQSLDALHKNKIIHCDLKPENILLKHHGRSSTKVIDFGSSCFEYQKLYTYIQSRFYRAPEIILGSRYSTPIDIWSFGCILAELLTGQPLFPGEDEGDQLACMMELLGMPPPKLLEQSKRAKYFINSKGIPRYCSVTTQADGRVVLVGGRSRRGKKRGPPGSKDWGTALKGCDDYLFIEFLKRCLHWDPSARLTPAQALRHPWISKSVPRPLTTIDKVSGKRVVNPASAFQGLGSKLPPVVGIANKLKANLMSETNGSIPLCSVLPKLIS
Put plainly: Inhibition of DYRK3 assessed as residual activity at 10 uM by Cherenkov counting relative to control in presence of 5 uM ATP. The gist of the method: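 Single-point profiling at 10 µM in a panel of 78 protein kinases. Kinase activity is expressed as a percentage relative to control assays without compound.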

For test [5], the target named is T2, Inhibitor of nuclear factor kappa-B kinase subunit beta (Homo sapiens) (UniProt O14920).
T2 sequence (whole entry): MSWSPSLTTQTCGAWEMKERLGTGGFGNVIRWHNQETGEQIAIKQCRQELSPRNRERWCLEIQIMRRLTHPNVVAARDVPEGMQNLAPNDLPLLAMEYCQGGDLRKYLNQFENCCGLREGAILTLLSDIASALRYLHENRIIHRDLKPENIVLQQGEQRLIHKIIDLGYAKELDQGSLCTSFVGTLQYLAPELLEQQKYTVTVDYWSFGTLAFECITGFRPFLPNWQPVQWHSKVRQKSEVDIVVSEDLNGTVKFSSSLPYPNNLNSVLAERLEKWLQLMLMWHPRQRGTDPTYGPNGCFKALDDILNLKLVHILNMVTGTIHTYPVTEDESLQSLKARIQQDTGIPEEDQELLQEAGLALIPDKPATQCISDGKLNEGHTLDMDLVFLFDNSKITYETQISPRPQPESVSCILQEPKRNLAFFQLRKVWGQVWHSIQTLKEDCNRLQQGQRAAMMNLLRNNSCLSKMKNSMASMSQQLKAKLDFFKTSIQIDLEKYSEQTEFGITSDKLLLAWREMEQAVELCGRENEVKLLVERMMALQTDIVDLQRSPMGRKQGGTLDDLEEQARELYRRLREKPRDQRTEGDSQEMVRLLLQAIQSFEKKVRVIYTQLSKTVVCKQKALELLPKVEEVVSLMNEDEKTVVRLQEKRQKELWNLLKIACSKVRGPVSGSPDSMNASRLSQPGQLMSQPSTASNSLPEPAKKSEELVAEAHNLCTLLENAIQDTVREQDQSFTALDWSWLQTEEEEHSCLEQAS
The experiment in a line: Inhibition of IKK-beta assessed as residual activity at 0.1 uM by Cherenkov counting relative to control in presence of 5 uM ATP. The gist of the method:
(§2)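 Single-concentration screen at 0.1 µM across a panel of 76 protein kinases. Each kinase was run at an ATP concentration approximating its ATP Km. Results are % mean residual activity versus control assays without compound (n = 3 ± SD).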

The target in test [6] is Serine/threonine-protein kinase PLK1 (Homo sapiens) (UniProt P53350). Put plainly: Inhibition of PLK1 assessed as residual activity at 0.1 uM by Cherenkov counting relative to control in presence of 5 uM ATP. The gist of the method: (§3)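 Single-concentration screen at 0.1 μM in a 76-kinase panel. ATP for each kinase was set near its Km for ATP. Residual activity is given as a percentage of control assays without compound, mean of n = 3 ± SD.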
Chain of Serine/threonine-protein kinase PLK1 (Homo sapiens) (P53350 whole entry): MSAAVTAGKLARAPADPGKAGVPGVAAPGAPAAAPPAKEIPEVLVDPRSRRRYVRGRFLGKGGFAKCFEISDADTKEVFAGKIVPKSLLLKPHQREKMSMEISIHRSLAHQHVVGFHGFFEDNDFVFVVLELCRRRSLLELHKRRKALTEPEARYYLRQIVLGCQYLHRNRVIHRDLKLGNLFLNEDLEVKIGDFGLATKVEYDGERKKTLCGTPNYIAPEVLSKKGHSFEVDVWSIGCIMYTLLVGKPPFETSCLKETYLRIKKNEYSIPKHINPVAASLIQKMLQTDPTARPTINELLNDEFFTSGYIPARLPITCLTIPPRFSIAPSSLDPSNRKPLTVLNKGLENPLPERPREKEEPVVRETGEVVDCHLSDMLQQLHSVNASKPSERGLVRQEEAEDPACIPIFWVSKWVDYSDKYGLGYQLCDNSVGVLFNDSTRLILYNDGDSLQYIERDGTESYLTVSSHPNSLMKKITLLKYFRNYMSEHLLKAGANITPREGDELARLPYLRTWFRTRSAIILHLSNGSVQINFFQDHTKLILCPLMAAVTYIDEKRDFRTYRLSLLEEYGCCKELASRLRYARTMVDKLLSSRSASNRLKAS

The target of test [7] is Serine/threonine-protein kinase PAK 5 (Homo sapiens) (UniProt Q9P286). The experiment in a line: Inhibition of PAK5 assessed as residual activity at 0.1 uM by Cherenkov counting relative to control in presence of 20 uM ATP. The gist of the method:
(§4)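 Single-concentration selectivity screen at 0.1 μM against a panel of 76 protein kinases. Each kinase was run at an ATP level approximating its Km for ATP. Output is mean residual activity as % of the control assay without compound, n = 3 ± SD.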

Test [8] has as its target Serine/threonine-protein kinase PAK 4 (Homo sapiens) (UniProt O96013). Put plainly: Inhibition of PAK4 assessed as residual activity at 0.1 uM by Cherenkov counting relative to control in presence of 5 uM ATP. The gist of the method:
as §4

Test [9] has as its target Cyclin-dependent kinase 2/cyclin A (Homo sapiens) (UniProt P24941+P20248+P78396). The experiment in a line: Inhibition of CDK2/cyclin A assessed as residual activity at 0.1 uM by Cherenkov counting relative to control in presence of 20 uM ATP. The test is classed as protein-complex assay. The gist of the method:
as §2

Test [10] concerns the target Casein kinase I isoform delta (Homo sapiens, UniProt P48730). Put plainly: Inhibition of recombinant CK1delta kinase domain by Cherenkov counting.
Test [11] addresses Maternal embryonic leucine zipper kinase (Homo sapiens) (UniProt Q14680). Put plainly: Inhibition of MELK assessed as residual activity at 0.1 uM by Cherenkov counting relative to control in presence of 50 uM ATP. The gist of the method:
as §4

In test [12] the target is Mitogen-activated protein kinase 12 (Homo sapiens) (UniProt P53778). The experiment in a line: Inhibition of p38-gamma assessed as residual activity at 0.1 uM by Cherenkov counting relative to control. The gist of the method: as §3
Chain of Mitogen-activated protein kinase 12 (Homo sapiens) (P53778 whole entry): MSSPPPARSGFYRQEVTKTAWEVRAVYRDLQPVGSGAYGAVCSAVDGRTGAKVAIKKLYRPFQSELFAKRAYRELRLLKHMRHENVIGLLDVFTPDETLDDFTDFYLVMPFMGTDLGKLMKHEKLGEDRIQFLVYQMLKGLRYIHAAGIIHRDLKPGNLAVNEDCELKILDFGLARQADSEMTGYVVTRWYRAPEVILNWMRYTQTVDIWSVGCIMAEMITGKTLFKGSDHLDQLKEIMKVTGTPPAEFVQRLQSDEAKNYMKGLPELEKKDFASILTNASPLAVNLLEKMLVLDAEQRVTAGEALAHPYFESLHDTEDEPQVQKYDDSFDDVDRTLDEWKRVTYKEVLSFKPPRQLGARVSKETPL
The target in test [13] is Serine/threonine-protein kinase Nek6 (Homo sapiens) (UniProt Q9HC98). Put plainly: Inhibition of NEK6 assessed as residual activity at 0.1 uM by Cherenkov counting relative to control in presence of 50 uM ATP. An outline of the steps: as §4
Chain of Serine/threonine-protein kinase Nek6 (Homo sapiens) (Q9HC98 whole entry): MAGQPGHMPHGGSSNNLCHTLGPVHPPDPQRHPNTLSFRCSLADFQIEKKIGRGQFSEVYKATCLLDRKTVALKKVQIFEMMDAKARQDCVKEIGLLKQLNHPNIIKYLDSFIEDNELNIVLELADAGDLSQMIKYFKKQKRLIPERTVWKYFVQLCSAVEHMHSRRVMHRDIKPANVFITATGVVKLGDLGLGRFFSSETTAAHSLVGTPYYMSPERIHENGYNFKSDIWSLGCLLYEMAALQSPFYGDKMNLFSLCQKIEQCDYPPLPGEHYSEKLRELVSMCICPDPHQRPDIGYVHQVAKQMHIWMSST

Chain of RAC-alpha serine/threonine-protein kinase (Homo sapiens) (P31749 whole entry): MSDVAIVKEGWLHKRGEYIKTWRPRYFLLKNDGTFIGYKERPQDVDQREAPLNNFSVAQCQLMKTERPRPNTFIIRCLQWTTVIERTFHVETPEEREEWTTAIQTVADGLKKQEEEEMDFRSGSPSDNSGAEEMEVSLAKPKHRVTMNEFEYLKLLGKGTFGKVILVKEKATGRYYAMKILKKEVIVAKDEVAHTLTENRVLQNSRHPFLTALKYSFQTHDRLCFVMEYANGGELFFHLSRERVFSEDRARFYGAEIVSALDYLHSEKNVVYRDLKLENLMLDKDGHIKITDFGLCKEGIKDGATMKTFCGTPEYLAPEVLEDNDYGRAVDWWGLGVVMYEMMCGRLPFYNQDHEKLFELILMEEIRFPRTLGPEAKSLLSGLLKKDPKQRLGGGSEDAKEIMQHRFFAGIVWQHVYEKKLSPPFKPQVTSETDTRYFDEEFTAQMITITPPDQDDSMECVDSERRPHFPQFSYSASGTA
Chain of Serine/threonine-protein kinase PAK 4 (Homo sapiens) (O96013 whole entry, looked up): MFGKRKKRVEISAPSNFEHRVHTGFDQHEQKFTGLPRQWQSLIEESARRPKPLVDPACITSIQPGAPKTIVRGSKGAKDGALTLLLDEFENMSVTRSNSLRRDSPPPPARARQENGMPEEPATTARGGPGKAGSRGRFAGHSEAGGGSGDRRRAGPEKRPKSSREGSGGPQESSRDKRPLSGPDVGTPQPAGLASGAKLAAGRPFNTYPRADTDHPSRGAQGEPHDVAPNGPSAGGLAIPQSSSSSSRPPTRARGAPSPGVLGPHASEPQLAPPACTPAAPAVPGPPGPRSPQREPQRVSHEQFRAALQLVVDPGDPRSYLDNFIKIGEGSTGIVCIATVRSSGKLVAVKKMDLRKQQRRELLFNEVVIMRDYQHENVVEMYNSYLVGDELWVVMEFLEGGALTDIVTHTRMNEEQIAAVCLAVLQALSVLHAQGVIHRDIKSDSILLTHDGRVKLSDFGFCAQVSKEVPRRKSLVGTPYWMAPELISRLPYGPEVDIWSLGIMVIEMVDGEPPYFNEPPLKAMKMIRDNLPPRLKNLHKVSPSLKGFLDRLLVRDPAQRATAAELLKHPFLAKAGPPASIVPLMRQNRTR
Chain of Casein kinase I isoform delta (P48730 whole entry, the tested form may be a part, canonical isoform): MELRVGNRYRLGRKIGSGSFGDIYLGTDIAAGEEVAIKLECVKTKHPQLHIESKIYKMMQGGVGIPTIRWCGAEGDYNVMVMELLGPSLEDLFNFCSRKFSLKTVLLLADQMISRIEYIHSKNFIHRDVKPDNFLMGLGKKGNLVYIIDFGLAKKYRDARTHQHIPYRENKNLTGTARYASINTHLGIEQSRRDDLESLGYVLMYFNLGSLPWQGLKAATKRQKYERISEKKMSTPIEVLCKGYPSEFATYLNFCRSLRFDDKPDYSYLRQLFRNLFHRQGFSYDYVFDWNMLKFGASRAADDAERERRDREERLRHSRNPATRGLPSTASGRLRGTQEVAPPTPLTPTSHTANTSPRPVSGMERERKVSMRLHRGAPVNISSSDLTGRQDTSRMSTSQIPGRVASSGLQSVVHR
Chain of Maternal embryonic leucine zipper kinase (Homo sapiens) (Q14680 whole entry, looked up): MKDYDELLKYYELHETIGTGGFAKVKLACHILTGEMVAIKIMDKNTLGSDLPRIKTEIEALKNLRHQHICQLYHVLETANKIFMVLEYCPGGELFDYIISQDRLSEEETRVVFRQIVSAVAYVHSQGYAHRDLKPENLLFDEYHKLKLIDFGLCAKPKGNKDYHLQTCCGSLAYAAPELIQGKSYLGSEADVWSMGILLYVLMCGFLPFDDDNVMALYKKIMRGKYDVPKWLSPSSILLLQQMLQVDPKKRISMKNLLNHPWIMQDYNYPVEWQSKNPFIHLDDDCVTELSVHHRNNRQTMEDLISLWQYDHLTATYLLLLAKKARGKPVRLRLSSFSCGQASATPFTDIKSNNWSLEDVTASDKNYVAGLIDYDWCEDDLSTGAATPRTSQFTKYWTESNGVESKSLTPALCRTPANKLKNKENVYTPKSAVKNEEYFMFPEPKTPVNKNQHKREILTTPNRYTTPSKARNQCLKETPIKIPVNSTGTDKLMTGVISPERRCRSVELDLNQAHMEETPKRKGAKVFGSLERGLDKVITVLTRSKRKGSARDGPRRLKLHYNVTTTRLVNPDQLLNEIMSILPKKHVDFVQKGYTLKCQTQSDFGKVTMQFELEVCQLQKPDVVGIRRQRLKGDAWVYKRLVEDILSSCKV
Chain of Serine/threonine-protein kinase PAK 5 (Homo sapiens) (Q9P286 whole entry, looked up): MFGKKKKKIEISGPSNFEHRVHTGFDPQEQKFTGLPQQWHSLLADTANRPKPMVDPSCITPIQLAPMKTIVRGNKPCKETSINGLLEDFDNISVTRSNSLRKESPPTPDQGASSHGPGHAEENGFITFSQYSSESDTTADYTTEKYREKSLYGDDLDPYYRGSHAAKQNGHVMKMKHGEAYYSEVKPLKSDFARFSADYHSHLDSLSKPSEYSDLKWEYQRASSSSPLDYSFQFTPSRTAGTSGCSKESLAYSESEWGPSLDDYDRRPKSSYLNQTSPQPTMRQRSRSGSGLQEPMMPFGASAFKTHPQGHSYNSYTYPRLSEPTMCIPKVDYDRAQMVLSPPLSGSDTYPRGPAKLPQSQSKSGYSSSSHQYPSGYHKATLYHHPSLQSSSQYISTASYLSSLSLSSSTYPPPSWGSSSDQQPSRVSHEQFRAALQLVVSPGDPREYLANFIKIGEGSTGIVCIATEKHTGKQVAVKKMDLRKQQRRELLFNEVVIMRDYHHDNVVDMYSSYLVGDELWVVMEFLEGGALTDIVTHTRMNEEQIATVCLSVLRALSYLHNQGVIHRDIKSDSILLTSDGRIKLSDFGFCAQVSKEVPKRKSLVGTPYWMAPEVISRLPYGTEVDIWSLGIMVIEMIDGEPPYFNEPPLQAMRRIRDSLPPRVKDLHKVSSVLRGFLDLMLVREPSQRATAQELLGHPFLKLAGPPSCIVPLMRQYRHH

For the molecule `CC(C)c1noc(-c2ccc(F)cc2)c1-c1ccncc1`, the Activity in [1] worked out at 94%; in test [2], 105%; in test [3], 93%; in [4], 101%.
As to `CC(C)c1onc(-c2ccc(F)cc2)c1-c1ccncc1`, the Activity in test [1] was 94%; in test [2], 104%; in test [3], 104%; in test [4] it was 97%.
Consider `COc1ccc(/C=C/C(=O)Nc2cc(-c3[nH]c([S+](C)[O-])nc3-c3ccc(F)cc3)ccn2)c(OC)c1` (stereo unspecified), for which the Activity in [5] was determined as 87%; in test [6], 110%; in test [7], 105%; in [8] it was 98%; in [9], 115%; in [11] it was 92%. Further, the Activity worked out at 97% in test [12] and 111% in [13]. For the same molecule, the IC50 in [10] stood at 5 nM.
For the molecule `COc1ccc(/C=C/C(=O)Nc2cc(-c3[nH]c(SC)nc3-c3ccc(F)cc3)ccn2)c(OC)c1`, the Activity in [5] was 84%; in test [6] it was 97%; in test [7] it was 94%; in [8] it was 81%; in [9], 112%; in test [11], 81%. The Activity is 84% in test [12] and 90% in [13]. For the same molecule, the IC50 in [10] worked out at 4 nM.
